# Assay results as given in ChEMBL document CHEMBL3785041, “Discovery of a Potent Free Fatty Acid 1 Receptor Agonist with Low Lipophilicity, Low Polar Surface Area, and Robust in Vivo Efficacy” (J Med Chem, 2016).
# Active and inactive are the calls of the source. The rule behind the calls is not given here.
# Columns and labels:
# [1] = biological target: T1, Free fatty acid receptor 1 (Homo sapiens, UniProt O14842); assay: Agonist activity at human FFA1 receptor expressed in human 1321N1 cells measured for 50 intervals of 0.4 secs by calcium mobilization assay; format: functional, cell-based
# Outline: (§1)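 Ca²⁺ read-out at human FFA1. Efficacy is expressed relative to TUG-20 (3-(4-(benzyloxy)phenyl)propanoic acid).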
# [2] = biological target: T1, Free fatty acid receptor 1; assay: Agonist activity at human FFA1 receptor expressed in human 1321N1 cells measured for 50 intervals of 0.4 secs by calcium mobilization assay relative to TUG-20; format: functional, cell-based; outline: as §1
# [3] = biological target: T2, Free fatty acid receptor 4 (Homo sapiens, UniProt Q5NUL3); assay: Agonist activity at human C-terminal YFP-tagged FFA4 receptor expressed in HEK293 cells incubated for 5 mins by BRET based beta-arrestin 2 recruitment assay; format: cell-based
# T2 sequence (Q5NUL3 whole entry): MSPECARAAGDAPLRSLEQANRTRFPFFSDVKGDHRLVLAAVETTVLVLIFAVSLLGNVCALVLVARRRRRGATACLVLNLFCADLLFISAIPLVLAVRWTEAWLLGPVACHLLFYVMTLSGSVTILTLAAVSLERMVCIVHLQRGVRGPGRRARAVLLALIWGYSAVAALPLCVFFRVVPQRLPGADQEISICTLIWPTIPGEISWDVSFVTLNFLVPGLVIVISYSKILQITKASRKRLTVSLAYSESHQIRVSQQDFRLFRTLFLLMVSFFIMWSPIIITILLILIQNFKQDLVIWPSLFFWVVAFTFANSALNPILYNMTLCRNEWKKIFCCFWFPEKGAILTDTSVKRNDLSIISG
# Outline: (§2)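 Human FFA4 counter-screen using a β-arrestin mobilization read-out. Efficacy is expressed relative to a reference alkyne FFA1 agonist tested at 10 μM.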
# [4] = Drug metabolism in human liver microsomes assessed as cytochrome P450-mediated compound oxidation by measuring drug recovery after 1 hr by HPLC analysis; format: ADME; conditions: read-out: Drug recovery
# [5] = Chemical stability in fasted state simulated gastric fluid assessed as drug recovery at 37 degC after 2 hrs; format: physicochemical; conditions: read-out: Drug recovery
# [6] = biological target: T3, Free fatty acid receptor 4 (Homo sapiens) (UniProt Q5NUL3); assay: Agonist activity at human C-terminal YFP-tagged FFA4 receptor expressed in HEK293 cells incubated for 5 mins by BRET based beta-arrestin 2 recruitment assay relative to TUG-424; format: cell-based; outline: as §2
# T3 sequence (whole entry): T2 sequence (Q5NUL3 whole entry)
# [7] = Lipophilicity, log D of compound at pH 7.4; format: physicochemical; conditions: buffer
# [8] = Aqueous kinetic solubility in phosphate buffered saline at 200 uM by turbidimetric assay; format: physicochemical; conditions: read-out: Kinetic_solubility
# [9] = Chemical stability in 0.1 M phosphate buffered saline assessed as drug recovery at 37 degC after 24 hrs; format: physicochemical; conditions: read-out: Drug recovery
# [10] = Chemical stability in fed state simulated intestinal fluid assessed as drug recovery at 37 degC after 2 hrs; format: physicochemical; conditions: read-out: Drug recovery
# [11] = Chemical stability in fasted state simulated intestinal fluid assessed as drug recovery at 37 degC after 2 hrs; format: physicochemical; conditions: read-out: Drug recovery
# [12] = Cmax in C57BL/6 mouse plasma at 10 mg/kg, po; format: ADME, organism-based; parameters: dose 10 mg/kg, route oral
# [13] = Tmax in C57BL/6 mouse plasma at 10 mg/kg, po; format: ADME, organism-based
# [14] = Half life in C57BL/6 mouse plasma at 10 mg/kg, po; format: ADME, organism-based
# [15] = AUC (0 to infinity) in C57BL/6 mouse plasma at 10 mg/kg, po; format: ADME, organism-based; parameters: dose 10 mg/kg, route oral, time infinity
# Mus musculus [16] = assay: Clearance in C57BL/6 mouse plasma at 10 mg/kg, po; format: ADME, organism-based; conditions: in vivo
# Mus musculus [17] = assay: Antidiabetic activity in C57BL/6 mouse assessed as reduction in plasma glucose level at 10 mg/kg administered 15 mins through oral gavage prior to glucose challenge measured after 30 to 120 mins by OGTT; format: functional, organism-based
# Mus musculus [18] = assay: Antidiabetic activity in C57BL/6 mouse assessed as increase in plasma insulin level at 10 mg/kg administered 15 mins through oral gavage prior to glucose challenge measured after 30 mins by ELISA; format: functional, organism-based
# [19] = biological target: T1, Free fatty acid receptor 1; assay: Potency index, ratio of alpha-linolenic acid EC50 to compound EC50 for human FFA1 receptor expressed in human 1321N1 cells; format: cell-based
# [20] = Ratio of Cmax in C57BL/6 mouse plasma to EC50 for human FFA1 receptor expressed in human 1321N1 cells
# T1 sequence (O14842 whole entry): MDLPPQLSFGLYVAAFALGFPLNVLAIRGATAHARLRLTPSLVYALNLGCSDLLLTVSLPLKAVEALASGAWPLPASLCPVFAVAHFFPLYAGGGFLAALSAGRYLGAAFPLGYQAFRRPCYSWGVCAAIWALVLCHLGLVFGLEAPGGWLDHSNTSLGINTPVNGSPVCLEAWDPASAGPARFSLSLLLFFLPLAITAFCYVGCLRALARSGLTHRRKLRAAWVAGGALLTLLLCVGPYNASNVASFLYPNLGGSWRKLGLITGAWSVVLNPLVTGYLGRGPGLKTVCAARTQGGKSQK
SMILES,EC50 ([1]; read-out: pEC50 (converted)),Efficacy [2],EC50 [3],Efficacy [6],other results
C/C=C(/C)C#Cc1ccc(CCC(=O)O)c(F)c1,–,103%,20 µM,101%,EC50 ([1]; read-out: EC50): 0.02 µM; remaining at 1 h [4]: 38%; remaining at 2 h [5]: 84%; logD [7]: 1.79; solubility kinetic at 200 µM [8]: 191 µM; remaining at 24 h [9]: 100%; remaining at 2 h [10]: 95%; remaining at 2 h [11]: 100%; Cmax [12]: 44.7 µM; Tmax [13]: 15 min; half-life [14]: 99 min; AUC(0-inf) [15]: 138 µM·h; clearance (Mus musculus [16]): 0.49 mL/min/kg; Activity (Mus musculus [17]): Active; Activity (Mus musculus [18]): Active; Ratio EC50 [19]: 100; Ratio [20]: >1000
C/C=C/C#Cc1ccc(CCC(=O)O)c(F)c1,0.209 µM,97%,34.7 µM,38%,–
C/C=C\C#Cc1ccc(CCC(=O)O)c(F)c1,0.0479 µM,91%,17.8 µM,49%,–
CC/C=C\C/C=C\C/C=C\CCCCCCCC(=O)O [LINOLENIC ACID],–,–,–,–,EC50 ([1]; read-out: EC50): 3 µM
C=C(C)C#Cc1ccc(CCC(=O)O)c(F)c1,–,106%,> 100 µM,–,–
COc1ccc(CCN(C)CCCC(C#N)(c2ccc(OC)c(OC)c2)C(C)C)cc1OC (centres undefined),–,–,–,–,remaining at 1 h [4]: 23%
O=C(O)CCc1ccc(C#CC2(O)CCCCC2)cc1,–,–,> 100 µM,–,pEC50 ([1]; 1321-n1): < 4
O=C(O)CCc1ccc(C#CC2CCCCC2)cc1,0.513 µM,98%,9.55 µM,118%,–
C/C(C#Cc1ccc(CCC(=O)O)c(F)c1)=C/CO,–,105%,> 100 µM,–,–
C/C=C(\C)C#Cc1ccc(CCC(=O)O)c(F)c1,–,97%,26.3 µM,89%,–

# Further lines, with some results ahead:
EC50 ([1]; read-out: pEC50 (converted)),Efficacy [2],EC50 [3],Efficacy [6],SMILES,other results
5.01 µM,128%,> 100 µM,–,O=C(O)CCc1ccc(C#CC2CC2)cc1,–
> 100 µM,–,> 100 µM,–,C#Cc1ccc(CCC(=O)O)cc1,–
0.0832 µM,105%,7.59 µM,102%,CC(C)=C(C)C#Cc1ccc(CCC(=O)O)cc1,–
0.417 µM,108%,> 100 µM,–,C=C(C)C#Cc1ccc(CCC(=O)O)cc1,–
1.82 µM,128%,4.79 µM,102%,O=C(O)CCc1ccc(C#CCCc2ccccc2)cc1,–
0.49 µM,94%,33.9 µM,105%,O=C(O)CCc1ccc(C#CC2CCCC2)cc1,–
0.2 µM,100%,> 100 µM,–,O=C(O)CCc1ccc(C#CC2=CCCCC2)cc1,–
1.45 µM,84%,4.07 µM,102%,CCCCCCCC#Cc1ccc(CCC(=O)O)cc1,–
0.389 µM,103%,10.5 µM,113%,O=C(O)CCc1ccc(C#CCc2ccccc2)cc1,–
